This note sets out measurements from ChEMBL document CHEMBL1154500, “Mechanism-based inhibitors of MenE, an acyl-CoA synthetase involved in bacterial menaquinone biosynthesis” (Bioorg Med Chem Lett, 2008).

Active and inactive are the calls of the source. The calls are words filed in the database; no cut-off is given here. Bounds are passed on as bounds.

As a reminder, the IC50 is the point on the concentration scale where inhibition reaches its midpoint.

The nature of experiment [1]: Inhibition of Escherichia coli Histidine6-tagged 20 nM MenE expressed in Escherichia coli BL21 cells coexpressing Mycobacterium tuberculosis Histidine6-tagged 7.2 uM MenB assessed as formation of DHNA-CoA by coupled assay. The gist of the method:
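Coupled MenE–MenB assay. E. coli MenE and M. tuberculosis MenB each carried an N-terminal His6 tag, were expressed separately in E. coli BL21, and were affinity-purified. Reactions contained MenB (7.2 μM), ATP, CoA and OSB (each 240 μM), and inhibitor (0–200 μM), and were started by adding MenE (20 nM final). DHNA-CoA formation was followed at 392 nm to derive IC50.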

A short description of experiment [2]: Inhibition of Escherichia coli Histidine6-tagged 5 uM MenE expressed in Escherichia coli BL21 cells coexpressing Mycobacterium tuberculosis Histidine6-tagged 100 nM MenB assessed as formation of DHNA-CoA by coupled assay. The gist of the method:
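Counter-assay in the coupled format using separately purified His6-tagged E. coli MenE and M. tuberculosis MenB. MenB was limiting (100 nM) and MenE in excess (5 μM), to test for direct MenB inhibition. The read-out was DHNA-CoA formation.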

Experiment [3] deals with Mycolicibacterium smegmatis. Put plainly: Growth inhibition of Mycobacterium smegmatis upto 300 uM. The format is functional, organism-based.

In the case of `COC(=O)c1ccccc1C(=O)CCC(=O)NS(=O)(=O)NC[C@H]1O[C@@H](n2cnc3c(N)ncnc32)[C@H](O)[C@@H]1O`, the IC50 in experiment [1] was determined as 34.1 µM. The inhibition entry in experiment [2] and in experiment [3] was “inactive” throughout.
As for `C=C(CCC(=O)NS(=O)(=O)NC[C@H]1O[C@@H](n2cnc3c(N)ncnc32)[C@H](O)[C@@H]1O)c1ccccc1C(=O)OC`, the IC50 in experiment [1] is above 200 µM. The inhibition entry in experiment [2] and in experiment [3] was “inactive” in each case.
Take `C=C(CC/C=C/S(=O)(=O)NC[C@H]1O[C@@H](n2cnc3c(N)ncnc32)[C@H](O)[C@@H]1O)c1ccccc1C(=O)OC`: the IC50 in experiment [1] is above 200 µM. For the same compound, the inhibition result in experiment [2] and in experiment [3] was “inactive” each time.
Take `C=C(CCC(=O)NS(=O)(=O)OC[C@H]1O[C@@H](n2cnc3c(N)ncnc32)[C@H](O)[C@@H]1O)c1ccccc1C(=O)OC`: in experiment [1], the IC50 was above 200 µM. The inhibition result in experiment [2] and in experiment [3] was “inactive” throughout.
Take `COC(=O)c1ccccc1C(=O)CC/C=C/S(=O)(=O)NC[C@H]1O[C@@H](n2cnc3c(N)ncnc32)[C@H](O)[C@@H]1O`: the IC50 in experiment [1] was found to be 5.7 µM. Moreover, the inhibition entry in experiment [2] and in experiment [3] was “inactive” in each case.
On to `COC(=O)c1ccccc1C(=O)CCC(=O)NS(=O)(=O)OC[C@H]1O[C@@H](n2cnc3c(N)ncnc32)[C@H](O)[C@@H]1O`, for which the IC50 in experiment [1] worked out at 38 µM. Besides, the inhibition entry in experiment [2] and in experiment [3] was “inactive” throughout.
